Laboratory results published in the RNAGym collection of RNA variant scans (doi:10.1126/science.aae0568).
This sample holds only a part of the variants without activity.

B1: tRNA (parent)
chain: GUUCCGUUGGCGUAAUGGUAACGCGUCUCCCUCCUAAGGAGAAGACUGCGGGUUCGAGUCCCGUACGGAACG

Variants of: B1
Assay: yeast fitness relative to wild type (ratio to wild type); higher = fitter; tRNA-Arg(CCU), competitive growth, 37 C, YPD
Summary of the method: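 Genotype frequency changes were the basis for Darwinian fitness relative to wild type. The frequencies came from 100-nucleotide paired-end sequencing of gene amplicons from the start population and each end population of pooled yeast strains with tRNA-Arg(CCU) gene variants at the native locus. Competition ran in YPD at 37°C for 24 hours in six replicates, genotypes needed ≥ 100 starting reads, and estimates < 0.5 were set to 0.5.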

Row | Variant | yeast fitness
1 | GUUCCGUUGGCGUAAUGGUAACGCGUCUCCCCCCUAAGGCGAAGACUGCGAGUUCGAGUCUCGUACGGCACG [U32C A40C G51A C61U A69C] | ≤ 0.5
2 | GUUCCGUUGGCGUAAUGGUAACGCGUCUCCCCCCUAAGGGGAAGACUGCGGGUUCGAGUCCCGUACGGACCG [U32C A40G A70C] | 0.634
3 | GUUCCGUUGGCGUAAUGGUAACGCGUCUCCCCCCUAAGGGGAAGACUGCGGGUUCGAGUCCCGUACGGAACG [U32C A40G] | 0.66
4 | GUUCCGUUGGCGUAAUGGUAACGCGUCUCCCACCUAAGGAGAAGACUGCGGGUUCGAGUCCCGAUCGGAACG [U32A U64A A65U] | 0.961
5 | GUUCCGUUGGCGUAAUGGUAACGCGUCUCCCCCCUAGGGAGAAGACUGCGGGUUCGAGUCCCGUACGGAACG [U32C A37G] | 0.819
6 | GUUCCGUUGGCGUAAUGGUAACGCGUCUCCCCCCUAAGGAGAGGACUGCGGAUUCGAGUCGCGUACGGAACG [U32C A43G G52A C61G] | 0.532
7 | GUUCCGUUGGCGUAAUGGUAACGCGUCUCCCCCCUAAGGCGAAGACUCCGGGUUCGAGUCCCGUACGGAACG [U32C A40C G48C] | ≤ 0.5
8 | GUUCCGUUGGCGUAAUGGUAACGCGUCUCCCCCCUAUGGAGAAAACUGCGGGUUCGAGUCCCGUACGGAGCG [U32C A37U G44A A70G] | ≤ 0.5
9 | GUUCCGUUGGCGUAAUGGUAACGCGUCUCCCCCCUAAGGAGAAGCCUGCGGGUUCGAGUCCCGUACGGAACG [U32C A45C] | 0.864
10 | GUUCCGUUGGCGUAAUGGUAACGCGUCUCCCCCCUAAGGAGAAGGCUGCGGGUUCGAGUCCCGUACGGAACG [U32C A45G] | 0.91
11 | GUUCCGUUGGCGUAAUGGUAACGCGUCUCCCCCCUAAGGAGAAGUCUGCGGGUUCGAGUCCCGUACGGAACG [U32C A45U] | 0.942
12 | GUUCCGUUGGCGUAAUGGUAACGCGUCUCCCCCCUUAAGAGAAGACUGCAGGUUCGAGUCCCGUACAGAACG [U32C A36U G38A G50A G67A] | ≤ 0.5
13 | GUUCCGUUGGCGUAAUGGUAACGCGUCUCCCCCCUAAGGAGUAGACUGCGGGUUCGACUCCCGUACGGAACG [U32C A42U G58C] | 0.623
14 | GUUCCGUUGGCGUAAUGGUAACGCGUCUCCCCCCUAAGGUGAAGACUGCGGGUUCGAGUCCCGUACGGAUCG [U32C A40U A70U] | 0.784
15 | GUUCCGUUGGCGUAAUGGUAACGCGUCUCCCCCCUAAGGUGAAGACUGCGGGUUCGAGCCCCGUACGGAACG [U32C A40U U59C] | 0.718
16 | GUUCCGUUGGCGUAAUGGUAACGCGUCUCCCCCCUAAGGAGAGGACUGCGGGUUCGAGUCCCGUACGGAGCG [U32C A43G A70G] | 0.708
17 | GUUCCGUUGGCGUAAUGGUAACGCGUCUCCCCCCUAAGGAGCACACUGCGGCUUCGAGUCCCGUACGGAACG [U32C A42C G44C G52C] | 0.548
18 | GUUCCGUUGGCGUAAUGGUAACGCGUCUCCCCCCUAAGGAGAAGUCUGGGGGUUGGAGUCCCGUACCGAACG [U32C A45U C49G C55G G67C] | ≤ 0.5
19 | GUUCCGUUGGCGUAAUGGUAACGCGUCUCCCCCCUAAGGAGAGGACUGCGGGUUCGAGUCCCGUACGGAACG [U32C A43G] | 0.998

Row | Variant | yeast fitness
20 | GUUCCGUUGGCGUAAUGGUAACGCGUCUCCCCCCUAAGGAGAUGACUGCGGGUUCGAGUCCCGUACGGAACG [U32C A43U] | 0.921
21 | GUUCCGUUGGCGUAAUGGUAACGCGUCUCCCCCCUAAGGAGGAGACUGCGGGUUCGAGUCCCGUACGGAACG [U32C A42G] | 0.861
22 | GUUCCGUUGGCGUAAUGGUAACGCGUCUCCCCCCUAAGGAGCAGACUGCGGGUUCGAGUCCCGUACGGAACG [U32C A42C] | 0.866
23 | GUUCCGUUGGCGUAAUGGUAACGCGUCUCCCCCCUAAGGAGUACACUGCGGGUACGAGUCCCGUACGGAACG [U32C A42U G44C U54A] | ≤ 0.5
24 | GUUCCGUUGGCGUAAUGGUAACGCGUCUCCCCCCUAAGGUGAAGACUGCGGGUUCGAGUUCCGUACCGAGCG [U32C A40U C60U G67C A70G] | ≤ 0.5
25 | GUUCCGUUGGCGUAAUGGUAACGCGUCUCCCCCCUAUGGAGAAGACUACGGGUUCGAGUCCCCUACGGAACG [U32C A37U G48A G63C] | ≤ 0.5
26 | GUUCCGUUGGCGUAAUGGUAACGCGUCUCCCCCCUAAGGUGAAGAAUGCGGGUUCGAGUCCCGUUCGGAACG [U32C A40U C46A A65U] | 0.589
27 | GUUCCGUUGGCGUAAUGGUAACGCGUCUCCCCCCUAAGGAGAUGACUGCGGGUUCGAGUCCCGUACGGAUCG [U32C A43U A70U] | 0.735
28 | GUUCCGUUGGCGUAAUGGUAACGCGUCUCCCACCUAAGGAGAAGACUGCGGGUUCGAGGCCCGUACGGAACG [U32A U59G] | 0.831
29 | GUUCCGUUGGCGUAAUGGUAACGCGUCUCCCCCCUCAGGAGAAGACUGCGGCUUCGAGUCCCGUAUGGAACG [U32C A36C G52C C66U] | ≤ 0.5
30 | GUUCCGUUGGCGUAAUGGUAACGCGUCUCCCCCCUAUGGAGAAGACUGCGGGUUCCUGUCCCGUACGGAACG [U32C A37U G56C A57U] | ≤ 0.5
31 | GUUCCGUUGGCGUAAUGGUAACGCGUCUCCCCCCUAAGGGGAAGACUCCGGGUUCGAGUCCCGUACGGUUCG [U32C A40G G48C A69U A70U] | ≤ 0.5
32 | GUUCCGUUGGCGUAAUGGUAACGCGUCUCCCCCCUAAGGAGUAGACUGCGGGUUCGAGUCCCGAGCGGAACG [U32C A42U U64A A65G] | ≤ 0.5
33 | GUUCCGUUGGCGUAAUGGUAACGCGUCUCCCCCCUAAGGAGACGACUGCGGGUUAGCGUCCCGUACGGAACG [U32C A43C C55A A57C] | ≤ 0.5
34 | GUUCCGUUGGCGUAAUGGUAACGCGUCUCCCCCCUAAGGAGUAGACUGCGGGUUCGAGUCCGGUACGGAACG [U32C A42U C62G] | 0.578
35 | GUUCCGUUGGCGUAAUGGUAACGCGUCUCCCCCCUAUGGAGAAGACUACGGGUUCGAGUCCCGUACGGAACG [U32C A37U G48A] | 0.537
36 | GUUCCGUUGGCGUAAUGGUAACGCGUCUCCCCCCUAAGGAGCACACUGCGGGUUCGAGUCCCGUACGGCACG [U32C A42C G44C A69C] | ≤ 0.5
37 | GUUCCGUUGGCGUAAUGGUAACGCGUCUCCCCCCUAAGGAGCAAACUGCGGGAUCGAGUCCCGUACGGAACG [U32C A42C G44A U53A] | ≤ 0.5
38 | GUUCCGUUGGCGUAAUGGUAACGCGUCUCCCCCCUACGGAGAAGACUGGGGGUUCGGGUCCCGUACGGAACG [U32C A37C C49G A57G] | ≤ 0.5
